ChEMBL document CHEMBL4052819 (2017)
Converted amounts (≈) assume the structure as drawn. The source made the active and inactive calls. The rule behind the calls is not given here. Non-standard residues stand in square brackets, D forms with d. Residues, ends and D or L forms follow the SMILES beside them. Cha = N[C@@H](CC1CCCCC1)C(=O)O; Dab = NCC[C@H](N)C(=O)O

Key:
Escherichia coli [1] = experiment: Antibacterial activity against Escherichia coli ATCC 25922 in presence of 100% serum after 12 hrs by broth microdilution method; assay type: functional; conditions: ATCC 25922, 12 h
Procedure, shortened: (§1)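 Serum stability: compound added to 100% human serum at final 64 μg/mL, held at 37 °C, sampled at 0, 6, 12 and 24 h. […] Residual activity compared with untreated control.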

Enterococcus faecium = experiment: Bactericidal activity against Enterococcus faecium ATCC 19434; assay type: functional; conditions: read-out: MBC99.9
Procedure, shortened: (§2)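 MBC from MIC plates at end point: 50 μL from each well with no visible growth plated on tryptic soy agar and counted. MBC taken as lowest concentration giving ≥99.9% fall in viable count relative to initial inoculum. Three independent experiments, one replicate each.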

Staphylococcus aureus [2] = experiment: Antibiofilm activity against methicillin-resistant Staphylococcus aureus LAC established catheter-associated biofilm model at 5 times MIC after 72 hrs relative to control; assay type: functional
Staphylococcus aureus [3] = experiment: Bactericidal activity against Staphylococcus aureus ATCC 29213 at 16 ug/ml after 4 hrs by time-kill assay relative to control; assay type: functional
Procedure, shortened: (§3)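 Time-kill at 8, 16 and 32 μg/mL; survivors counted on tryptic soy agar at 0, 2, 4, 6 and 24 h. Three independent experiments, one replicate each.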

Staphylococcus aureus [4] = experiment: Antibacterial activity against methicillin-resistant Staphylococcus aureus LAC; assay type: functional
Escherichia coli [5] = experiment: Antibacterial activity against carbapenem-resistant Escherichia coli clinical isolate expressing beta-lactamase KPC3, TEM1 after 18 to 20 hrs by broth microdilution method; assay type: functional
Procedure, shortened: (§4)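 Broth microdilution in tryptic soy broth: 2-fold dilutions mixed 1:1 with ~1.5 × 10^5 CFU/mL bacterial suspension in TSB, final 0.5–32 μg/mL, 37 °C for 18–20 h. MIC = lowest concentration with no visible growth. At least three independent experiments, one replicate each.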

Pseudomonas aeruginosa [6] = experiment: Bactericidal activity against Pseudomonas aeruginosa ATCC 27853 at 8 ug/ml after 24 hrs by time-kill assay; assay type: functional; procedure, shortened: as §3
Escherichia coli [7] = experiment: Antibacterial activity against Escherichia coli ATCC 25922 in presence of 100% serum after 24 hrs by broth microdilution method; assay type: functional; conditions: ATCC 25922, 24 h; procedure, shortened: as §1
Staphylococcus aureus [8] = experiment: Antibacterial activity against Staphylococcus aureus ATCC 29213 after 18 to 20 hrs by broth microdilution method; assay type: functional
Procedure, shortened: (§5)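 Broth microdilution in tryptic soy broth: 2-fold dilutions mixed 1:1 with ~1.5 × 10^5 CFU/mL inoculum, final 0.5–32 μg/mL; 37 °C, 18–20 h. MIC taken as lowest concentration giving no visible growth. At least three independent experiments, one replicate each.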

Escherichia coli [9] = experiment: Antibacterial activity against Escherichia coli ATCC 25922 after 18 to 20 hrs by broth microdilution method; assay type: functional; procedure, shortened: as §5
Pseudomonas aeruginosa [10] = experiment: Induction of cytoplasmic membrane damage in Pseudomonas aeruginosa ATCC 27853 assessed as intracellular potassium ion release at 32 to 64 ug/ml by PBFI probe-based fluorescence assay; assay type: functional, cell-based
Procedure, shortened: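 Mid-log cells washed and suspended in 5 mM HEPES pH 7.2 + 5 mM glucose. PBFI K+ probe added at final 2 μM, then compound at final 8–64 μg/mL; fluorescence read at ex 346/em 505 nm. Three independent experiments; change in fluorescence analysed by ANOVA with Tukey HSD.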

Escherichia coli [11] = experiment: Antibacterial activity against Escherichia coli ATCC 25922 in presence of 100% serum after 6 hrs by broth microdilution method; assay type: functional; conditions: ATCC 25922, 6 h; procedure, shortened: as §1
Pseudomonas aeruginosa [12] = experiment: Antibacterial activity against Pseudomonas aeruginosa ATCC 27853 after 18 to 20 hrs by broth microdilution method; assay type: functional; procedure, shortened: as §5
Staphylococcus aureus [13] = experiment: Bactericidal activity against Staphylococcus aureus ATCC 29213 at 32 ug/ml after 60 mins in presence of LTA; assay type: functional
Procedure, shortened: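 S. aureus at ~10^6 CFU/mL mixed with S. aureus LTA (final 10, 25, 50 or 100 μg/mL), then compound at final 32 μg/mL. Incubated 37 °C, 200 rpm, 60 min; survivors counted on TSA. Four independent experiments, one replicate each.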

Escherichia coli [14] = experiment: Antibacterial activity against polymyxin-resistant Escherichia coli UAMS-ECPR1 after 18 to 20 hrs by broth microdilution method; assay type: functional; procedure, shortened: as §4
Staphylococcus aureus [15] = experiment: Bactericidal activity against Staphylococcus aureus ATCC 29213 at 8 ug/ml after 24 hrs by time-kill assay; assay type: functional; procedure, shortened: as §3
Pseudomonas aeruginosa [16] = experiment: Bactericidal activity against Pseudomonas aeruginosa ATCC 27853 at 32 ug/ml after 2 hrs by time-kill assay relative to control; assay type: functional; procedure, shortened: as §3
Staphylococcus aureus [17] = experiment: Bactericidal activity against Staphylococcus aureus ATCC 29213; assay type: functional; conditions: read-out: MBC99.9; procedure, shortened: as §2
Escherichia coli [18] = experiment: Antibacterial activity against polymyxin-resistant Escherichia coli AR 0494 expressing mcr1 after 18 to 20 hrs by broth microdilution method; assay type: functional; procedure, shortened: as §4

CC(C)C[C@H](NC(=O)[C@@H](Cc1ccccc1)NC(=O)[C@H](CCN)NC(=O)[C@H](Cc1ccccc1)NC(=O)[C@H](CCN)NC(=O)[C@@H](N)CC1CCCCC1)C(=O)N[C@@H](CCN)C(=O)N[C@H](CC(C)C)C(=O)N[C@@H](Cc1ccccc1)C(=O)N[C@@H](CO)C(N)=O (H-[Cha][Dab]F[Dab][dF]L[Dab][dL]FS-NH2)
MIC (Escherichia coli [1]): 4 to 8 µg/mL | MBC (Enterococcus faecium): 16 µg/mL (≈ 13.1 µM) | Activity (Staphylococcus aureus [2]): 3 deltalog10CFU/ml | Activity (Staphylococcus aureus [3]): 3.1 deltalog10CFU/ml | MIC (Staphylococcus aureus [4]): 8 µg/mL (≈ 6.53 µM) | MIC (Escherichia coli [5]): 0.5 to 1 µg/mL (≈ 0.408 to 0.816 µM) | Activity (Pseudomonas aeruginosa [6]): inactive | MIC (Escherichia coli [7]): 8 µg/mL | MIC (Staphylococcus aureus [8]): 2 to 4 µg/mL (≈ 1.63 to 3.26 µM) | MIC (Escherichia coli [9]): 0.5 to 1 µg/mL (≈ 0.408 to 0.816 µM) | Activity (Pseudomonas aeruginosa [10]): Active | MIC (Escherichia coli [11]): 4 to 8 µg/mL | MIC (Pseudomonas aeruginosa [12]): 0.5 to 1 µg/mL (≈ 0.408 to 0.816 µM) | Activity (Staphylococcus aureus [13]): inactive | MIC (Escherichia coli [14]): < 0.5 µg/mL | Activity (Staphylococcus aureus [15]): inactive | Activity (Pseudomonas aeruginosa [16]): 5.1 deltalog10CFU/ml | MBC (Staphylococcus aureus [17]): 8 µg/mL (≈ 6.53 µM) | MIC (Escherichia coli [18]): 0.5 µg/mL (≈ 0.408 µM)
